Reference: ChEMBL document CHEMBL3632560, “1,4-Oxazine β-Secretase 1 (BACE1) Inhibitors: From Hit Generation to Orally Bioavailable Brain Penetrant Leads” (J Med Chem, 2015)

Columns and labels:
[1] = Dissociation constant, pKa of the compound by potentiometric titration assay; assay type: physicochemical
[2] = Drug metabolism in human liver microsomes at 1 uM after 15 min by HPLC-MS/MS analysis; assay type: ADME; details: read-out: Drug metabolism
[3] = Drug metabolism in mouse liver microsomes at 1 uM after 15 min by HPLC-MS/MS analysis; assay type: ADME; details: read-out: Drug metabolism
MDR1 (human) = assay: Apparent permeability across apical to basolateral side in pig LLC cells transfected with human MDR1 at 5 uM by HPLC-MS/MS analysis; assay type: ADME, cell-based, Sus scrofa; details: LLC-PK1
[4] = Distribution coefficient, logD of the compound by chromatography; assay type: physicochemical; details: octanol/water
[5] = Drug metabolism in dog liver microsomes at 1 uM after 15 min by HPLC-MS/MS analysis; assay type: ADME, Canis lupus familiaris; details: read-out: Drug metabolism
Procedure, shortened: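 Final solvent 0.01% DMSO and 0.5% acetonitrile. Reaction started with NADPH and quenched with acetonitrile at 15 min. Percent metabolized is parent loss measured by HPLC-MS/MS.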

[6] = Ratio of drug level in brain to plasma of pathogen free CD1 Swiss mouse at 10 mg/kg, po; assay type: ADME, organism-based
Procedure, shortened: (§1)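 Fasted male CD1 Swiss SPF mice dosed 10 mg/kg p.o. (n=6) in 20% HPβCD at pH 3.9 or 20% SBEβCD at pH 3.5. Plasma and brain taken at 2, 4 and 7 h. One hemisphere used for drug bioanalysis; the other was homogenized for Aβ42 and Aβ total by sandwich immunoassay. Kp calculated from AUC0-last.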

[7] = Drug uptake in pathogen free CD1 Swiss mouse brain at 10 mg/kg, po after 4 hrs; assay type: ADME, organism-based; details: read-out: Drug uptake; procedure, shortened: as §1
[8] = Elimination half-life in Beagle dog at 2.5 mg/kg, po; assay type: ADME, organism-based, Canis lupus familiaris; details: in vivo, read-out: beta t1/2 (converted)
Procedure, shortened: (§2)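 Fasted Beagle dogs, 2 male and 2 female per dose group, given doses from 0.08 to 10 mg/kg in 20% HPβCD at pH 3.5. Plasma drug levels followed over time to give Cmax, Tmax and T½. CSF Aβ42 measured by MesoScale electrochemiluminescence for up to 50 h after dosing.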

[9] = Cmax in Beagle dog at 2.5 mg/kg, po; assay type: ADME, organism-based, Canis lupus familiaris; parameters: dose 2.5 mg/kg, route oral; details: in vivo; procedure, shortened: as §2
[10] = Tmax in Beagle dog at 2.5 mg/kg, po; assay type: ADME, organism-based, Canis lupus familiaris; details: in vivo; procedure, shortened: as §2

| pKa [1] | metabolised at 0.25 h, 1 µM [2] | metabolised at 0.25 h, 1 µM [3] | SMILES | also measured |
| --- | --- | --- | --- | --- |
| 9.6 | 0% | 6% | C[C@@]1(c2cccc(NC(=O)c3ccc(Cl)cn3)c2)COCC(N)=N1 | – |
| 9 | 1% | 6% | COc1cnc(C(=O)Nc2ccc(F)c([C@]3(C)COCC(N)=N3)c2)cn1 | Papp A→B at 5 µM (MDR1 (human)): 37 nm/s |
| 7.6 | – | – | COc1cnc(C(=O)Nc2ccc(F)c([C@@]3(C)N=C(N)CO[C@H]3F)c2)cn1 | – |
| 7.8 | 31% | 3% | COc1cnc(C(=O)Nc2ccc(F)c([C@@]3(C)N=C(N)CO[C@@H]3F)c2)cn1 | chromatographic logD [4]: 2.04; metabolised at 0.25 h, 1 µM [5]: 70%; Kp [6]: 0.65; concentration at 4 h [7]: 195 ng/g |
| 6.8 | – | – | COc1cnc(C(=O)Nc2ccc(F)c([C@@]3(C)N=C(N)CO[C@@]3(F)C(F)(F)F)c2)cn1 | chromatographic logD [4]: 3.43 |
| 6.9 | – | – | COc1cnc(C(=O)Nc2ccc(F)c([C@@]3(C)N=C(N)CO[C@]3(F)C(F)(F)F)c2)cn1 | – |
| 7.8 | – | – | COc1cnc(C(=O)Nc2ccc(F)c([C@@]3(C4CC4)N=C(N)CO[C@@H]3F)c2)cn1 | – |
| 7.9 | 0% | 17% | C[C@]1(c2cc(NC(=O)c3ccc(Cl)cn3)ccc2F)N=C(N)CO[C@@H]1F | Papp A→B at 5 µM (MDR1 (human)): 85 nm/s; metabolised at 0.25 h, 1 µM [5]: 7% |
| 7.4 | 16% | 98% | Cc1cc(Cl)cnc1C(=O)Nc1ccc(F)c([C@@]2(C)N=C(N)CO[C@@H]2F)c1 | Papp A→B at 5 µM (MDR1 (human)): 93 nm/s; metabolised at 0.25 h, 1 µM [5]: 21% |
| 7.9 | 0% | 2% | C[C@]1(c2cc(NC(=O)c3ccc(C#N)cn3)ccc2F)N=C(N)CO[C@@H]1F | metabolised at 0.25 h, 1 µM [5]: 0%; Kp [6]: 0.33; half-life [8]: 25 h; concentration at 4 h [7]: 98 ng/g; Cmax [9]: 0.571 µg/mL; Tmax [10]: 2.5 h |
| 9.8 | – | – | CC1(c2ccccc2)COCC(N)=N1 (stereo not drawn) | – |
| 8.1 | – | – | C[C@]1(c2cc(N)ccc2F)N=C(N)CO[C@@H]1F | – |
| 8 | – | – | C[C@]1(c2cc(N)ccc2F)N=C(N)CO[C@H]1C(F)(F)F | – |
| 2.6 | – | – | COc1cnc(C(=O)Nc2ccnc([C@@]3(C)N=C(N)CO[C@@H]3F)c2)cn1 (racemic) | – |
| 2.8 | – | – | COc1cnc(C(=O)Nc2cc([C@@]3(C)N=C(N)CO[C@@H]3F)ccn2)cn1 (racemic) | – |
